We go through one compound from ChEMBL document CHEMBL2321840, “Synthesis and structure-activity relationships of indazole arylsulfonamides as allosteric CC-chemokine receptor 4 (CCR4) antagonists” (J Med Chem, 2013).

Structures are written as SMILES. In brackets after ≈: the same amount, converted by molar mass. Where only a bound is given, the exact number is not on record here.

Series [1] concerns Rattus norvegicus. Nature of the series: Toxicity in rat administered for 7 days. It is filed as organism-based. The settings on record: in vivo, 168 h.
A short description of series [2]: Plasma protein binding in Beagle dog by equilibrium dialysis technique. In kind it is ADME, cell-free, Canis lupus familiaris. The settings on record: read-out: PPB. Summed up: (§1)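 Rapid equilibrium dialysis in CD rat, beagle dog or human plasma, with compound at a nominal 1 μg/mL; n = 3.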
On the technique in general: Equilibrium dialysis compares concentrations on both sides of a semipermeable membrane.

In series [3] the test system is Rattus norvegicus. Nature of the series: Cardiotoxicity in rat at 30 to 300 mg/kg, po. The settings on record: in vivo. Set-up: dose 30-300 mg/kg, route oral. It is filed as toxicity, organism-based. An outline of the steps:
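Conscious rats were given oral doses of 30, 100 and 300 mg/kg. Body temperature, cardiovascular and electrocardiographic parameters were monitored.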

The species named for series [4] is Oryctolagus cuniculus. Nature of the series: Cardiotoxicity in rabbit assessed as effect on conduction. It is filed as toxicity.
For series [5], the species on record is Oryctolagus cuniculus. Nature of the series: Cardiotoxicity in rabbit assessed as effect on cardiac repolarization. It is filed as toxicity, Heart.
In the next series the test system is Salmonella typhimurium. Nature of the series: Genotoxicity in Salmonella typhimurium by Ames test. It is filed as toxicity, organism-based. The settings on record: salmonella enterica subsp. enterica serovar typhimurium. In general terms: The Ames test uses bacterial strains that need an amino acid and regain growth without it when mutated back.
Series [6] addresses T1, Solute carrier organic anion transporter family member 1B1 (Homo sapiens, UniProt Q9Y6L6).
T1 sequence (Q9Y6L6 whole entry): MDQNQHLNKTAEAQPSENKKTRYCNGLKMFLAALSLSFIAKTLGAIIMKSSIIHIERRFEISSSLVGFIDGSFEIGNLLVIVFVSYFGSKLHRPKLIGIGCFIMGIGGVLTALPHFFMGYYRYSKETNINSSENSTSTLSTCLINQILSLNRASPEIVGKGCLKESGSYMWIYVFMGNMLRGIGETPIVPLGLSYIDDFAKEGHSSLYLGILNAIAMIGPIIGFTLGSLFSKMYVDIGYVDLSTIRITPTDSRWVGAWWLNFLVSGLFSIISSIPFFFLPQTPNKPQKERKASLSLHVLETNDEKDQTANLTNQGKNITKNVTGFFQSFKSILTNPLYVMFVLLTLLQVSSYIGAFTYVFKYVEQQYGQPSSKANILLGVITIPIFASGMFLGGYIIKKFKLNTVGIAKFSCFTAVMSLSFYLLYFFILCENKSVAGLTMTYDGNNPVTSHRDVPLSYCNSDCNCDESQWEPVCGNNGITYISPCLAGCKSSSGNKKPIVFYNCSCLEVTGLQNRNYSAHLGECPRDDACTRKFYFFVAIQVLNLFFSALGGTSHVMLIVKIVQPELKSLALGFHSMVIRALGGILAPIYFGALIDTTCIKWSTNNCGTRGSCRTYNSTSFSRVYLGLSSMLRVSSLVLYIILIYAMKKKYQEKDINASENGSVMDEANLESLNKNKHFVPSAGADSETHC
Nature of the series: Antagonist activity at OATP1B1 (unknown origin) by [35S]GTPgammaS binding assay. It is filed as functional. (In general: GTPγS is a poorly hydrolysed GTP analogue; its binding reports G protein activation.)

Series [7] addresses T2, C-X-C chemokine receptor type 3 (Homo sapiens, UniProt P49682).
T2 sequence (P49682 whole entry): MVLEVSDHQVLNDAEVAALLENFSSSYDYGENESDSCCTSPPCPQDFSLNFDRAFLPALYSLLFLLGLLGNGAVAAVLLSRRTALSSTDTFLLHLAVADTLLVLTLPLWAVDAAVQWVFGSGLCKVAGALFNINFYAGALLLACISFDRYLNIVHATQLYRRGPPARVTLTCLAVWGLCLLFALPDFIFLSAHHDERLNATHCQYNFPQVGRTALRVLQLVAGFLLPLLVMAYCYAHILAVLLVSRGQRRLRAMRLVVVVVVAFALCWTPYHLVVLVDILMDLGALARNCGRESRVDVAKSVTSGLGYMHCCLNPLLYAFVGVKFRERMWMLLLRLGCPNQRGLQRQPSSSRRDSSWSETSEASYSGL
Nature of the series: Antagonist activity at CXCR3 receptor (unknown origin) by [35S]GTPgammaS binding assay. In kind it is functional.

Series [8] concerns the target C-C chemokine receptor type 8 (Homo sapiens, UniProt P51685). Nature of the series: Antagonist activity at CCR8 receptor (unknown origin) by [35S]GTPgammaS binding assay. It is filed as functional.
The target of series [9] is T3, C-C chemokine receptor type 1 (Homo sapiens, UniProt P32246).
T3 sequence (P32246 whole entry): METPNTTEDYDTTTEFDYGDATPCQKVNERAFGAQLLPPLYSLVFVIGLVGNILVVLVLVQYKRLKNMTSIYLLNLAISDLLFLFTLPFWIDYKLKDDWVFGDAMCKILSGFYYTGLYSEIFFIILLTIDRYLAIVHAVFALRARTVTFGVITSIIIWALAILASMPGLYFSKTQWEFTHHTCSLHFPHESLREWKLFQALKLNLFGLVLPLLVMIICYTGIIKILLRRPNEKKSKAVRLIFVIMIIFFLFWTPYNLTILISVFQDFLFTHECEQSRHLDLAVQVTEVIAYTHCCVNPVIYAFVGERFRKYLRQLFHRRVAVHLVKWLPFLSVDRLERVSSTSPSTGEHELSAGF
Nature of the series: Antagonist activity at CCR1 receptor (unknown origin) by [35S]GTPgammaS binding assay. In kind it is functional.

Series [10] concerns the target C-C chemokine receptor type 2 (Homo sapiens, UniProt P41597). Nature of the series: Antagonist activity at CCR2 receptor (unknown origin) by [35S]GTPgammaS binding assay. In kind it is functional.
Series [11] in a line: Oral bioavailability in CD rat at 10 mg/kg administered as suspension. In kind it is ADME, organism-based. The settings on record: in vivo.
Series [12] can be described thus: Kinetic solubility of the compound in PBS using DMSO at pH 7.4 by NMR analysis. It is filed as physicochemical. The settings on record: read-out: Kinetic_solubility.
Series [13] can be described thus: Kinetic solubility of the compound in PBS using MeOH at pH 7.4 by NMR analysis. In kind it is physicochemical. The settings on record: read-out: Kinetic_solubility.
Series [14] is described as follows: Equilibrium solubility of the compound in Britton-Robinson buffer at pH 10 after 24 hrs by HPLC analysis. It is filed as physicochemical. Summed up:
(§2)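 Solid compound was equilibrated 24 h in Britton–Robinson buffer at the stated pH. Dissolved compound was quantified by HPLC.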

Series [15] can be described thus: Equilibrium solubility of the compound in Britton-Robinson buffer at pH 8 after 24 hrs by HPLC analysis. In kind it is physicochemical. An outline of the steps:
as §2

Series [16] is described as follows: Equilibrium solubility of the compound in Britton-Robinson buffer at pH 2 after 24 hrs by HPLC analysis. It is filed as physicochemical. Summed up:
as §2

A short description of series [17]: Equilibrium solubility of the compound in water after 24 hrs by HPLC analysis. In kind it is physicochemical. Summed up: (§3)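 Solid compound was equilibrated 24 h in the stated medium: water, SGF pH 1.6, FeSSIF pH 6.5, FaSSIF pH 6.5 or saline. Dissolved compound was quantified by HPLC.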
Series [18] is described as follows: Equilibrium solubility of the compound in simulated gastric fluid at pH 1.6 after 24 hrs by HPLC analysis. In kind it is physicochemical. An outline of the steps: as §3
Series [19] in a line: Oral bioavailability in Beagle dog at 1 mg/kg. In kind it is ADME, organism-based, Canis lupus familiaris. The settings on record: in vivo.
Series [20] in a line: Dissociation constant, pKa of the compound. It is filed as physicochemical.
Series [21] is described as follows: Plasma protein binding in human by equilibrium dialysis technique. It is filed as ADME, cell-free. The settings on record: read-out: PPB (converted). Summed up:
as §1

A short description of series [22]: Kinetic solubility of the compound by chemiluminescent nitrogen detection assay. In kind it is physicochemical. The settings on record: read-out: Kinetic_solubility.
The nature of the next series: in vivo. The settings on record: beagle, dog, iv, 0.5 mg/kg.

Chain of C-C chemokine receptor type 2 (P41597 whole entry): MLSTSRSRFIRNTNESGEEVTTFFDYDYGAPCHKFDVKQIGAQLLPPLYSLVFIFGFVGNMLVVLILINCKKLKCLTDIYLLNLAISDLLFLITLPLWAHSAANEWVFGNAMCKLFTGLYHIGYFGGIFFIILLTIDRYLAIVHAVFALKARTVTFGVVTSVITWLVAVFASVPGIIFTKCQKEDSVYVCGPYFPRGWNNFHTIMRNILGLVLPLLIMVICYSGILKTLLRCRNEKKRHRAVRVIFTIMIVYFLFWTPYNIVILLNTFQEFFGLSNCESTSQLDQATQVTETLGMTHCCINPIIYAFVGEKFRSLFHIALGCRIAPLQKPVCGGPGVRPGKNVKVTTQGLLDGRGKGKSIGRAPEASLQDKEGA
Chain of C-C chemokine receptor type 8 (P51685 whole entry): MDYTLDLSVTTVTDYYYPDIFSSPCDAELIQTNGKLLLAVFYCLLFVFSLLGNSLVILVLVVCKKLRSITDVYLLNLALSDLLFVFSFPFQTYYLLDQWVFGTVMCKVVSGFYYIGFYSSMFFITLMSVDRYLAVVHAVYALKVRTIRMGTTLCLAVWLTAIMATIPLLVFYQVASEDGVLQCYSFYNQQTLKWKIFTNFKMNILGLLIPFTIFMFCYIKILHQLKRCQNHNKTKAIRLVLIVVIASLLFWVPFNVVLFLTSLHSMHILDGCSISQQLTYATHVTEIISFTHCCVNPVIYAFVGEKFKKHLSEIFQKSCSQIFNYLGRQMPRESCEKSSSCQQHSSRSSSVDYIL

`COc1cccc2c1c(NS(=O)(=O)c1ccc(Cl)s1)nn2Cc1cccc(CNC(=O)C(C)(C)O)c1`: the Activity result in the series on Rattus norvegicus [1], in the series on Rattus norvegicus [3], in the series listed under Oryctolagus cuniculus [4], in the series listed under Oryctolagus cuniculus [5] and with Salmonella typhimurium was “Non-toxic” in each case. For the same compound, the fraction unbound in series [2] was ≤ 0.01; in series [21], 0.01. Also, the IC50 in series [6] was 0.398 µM; in series [7], > 10 µM; in series [8] it was > 10 µM; in series [9] it was > 10 µM; in [10] it was > 10 µM. In addition, the bioavailability in [11] was 80%; in series [19], 97%. Also, the results for the solubility kinetic in [12], in series [13] and in series [22] were 270 µg/mL (≈ 492 µM), > 270 µg/mL and ≥ 162 µg/mL, respectively. The solubility (thermodynamic) at 24 h in series [14] was 1320 µg/mL (≈ 2410 µM); in series [15] it was 56 µg/mL (≈ 102 µM); in series [16], 3 µg/mL (≈ 5.46 µM); in [17], 57 µg/mL (≈ 104 µM); in series [18] it was 1 µg/mL (≈ 1.82 µM). Also, the pKa in series [20] came out at 6.54. In the series “in vivo”, this compound showed a half-life of 2.6 h.

As a reminder, the IC50 is the concentration at which inhibition is half-maximal. A high value points to weaker potency. In general, bioavailability refers to dose-corrected exposure relative to a reference, in per cent. A low value points to little systemic uptake. As a reminder, the solubility (thermodynamic) is the concentration in solution at equilibrium with solid. As a reminder, the pKa is the pH at which an ionisable group is half protonated. By half-life is commonly meant the time needed for the level to fall by half in the phase considered. A lower half-life goes with fast loss.
